Reference: ChEMBL document CHEMBL1772968, “Comparing micellar, hemolytic, and antibacterial properties of di- and tricarboxyl dendritic amphiphiles” (Bioorg Med Chem, 2011)
Converted amounts (≈) assume the structure as drawn.

What was measured:
Staphylococcus aureus [1] = assay: Antibacterial activity against methicillin-resistant Staphylococcus aureus 36361 by broth microdilution method; type: functional
How it was run: (§1)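 MIC (defined as MIC99) determined by broth microdilution in 0.1-strength brain heart infusion broth. Cultures were diluted in growth medium to an inoculum of about 10^5 CFU/mL. Stocks of the amphiphiles were made in aqueous triethanolamine (5% w/v). Vancomycin stock was 500 mg/L in sterile water. Measurements were done in duplicate. Lines 1-6 are recent patient MRSA isolates.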

[2] = Cytotoxicity in sheep RBC assessed as hemolysis after 15 mins by microplate reader; type: cell-based, Ovis aries; conditions: erythrocyte, 0.25 h
How it was run: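 Washed defibrinated sheep red cells (1.1 × 10^7 cells/mL) in PBS pH 7.4, or in full-strength BHIB, were mixed 1:1 with compound diluted from 5% triethanolamine stock. Incubation was 15 min at 37 °C, then cells were pelleted at 5000g for 20 min. Supernatant A540 was read against 0.1% Triton X-100 (complete lysis). EC10 was the lowest concentration giving 10% lysis, in duplicate.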

Staphylococcus aureus [3] = assay: Antibacterial activity against methicillin-resistant Staphylococcus aureus 53016 by broth microdilution method; type: functional; how it was run: as §1
Staphylococcus aureus [4] = assay: Antibacterial activity against methicillin-resistant Staphylococcus aureus ATCC 43330 by broth microdilution method; type: functional; how it was run: as §1
Staphylococcus aureus [5] = assay: Antibacterial activity against methicillin-resistant Staphylococcus aureus 522870 by broth microdilution method; type: functional; how it was run: as §1
Staphylococcus aureus [6] = assay: Antibacterial activity against Staphylococcus aureus ATCC 6358 by broth microdilution method; type: functional
How it was run: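 Log-phase cultures diluted and tested by broth microdilution in 0.1-strength brain heart infusion broth at about 10^5 CFU/mL inoculum. Amphiphile stocks were 12,500 µg/mL in 5% w/v aqueous triethanolamine. MIC was taken as MIC99 and run in duplicate.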

Staphylococcus aureus [7] = assay: Antibacterial activity against methicillin-resistant Staphylococcus aureus 523000 by broth microdilution method; type: functional; how it was run: as §1
Staphylococcus aureus [8] = assay: Antibacterial activity against methicillin-resistant Staphylococcus aureus 34864 by broth microdilution method; type: functional; how it was run: as §1
Staphylococcus aureus [9] = assay: Antibacterial activity against methicillin-resistant Staphylococcus aureus 34380 by broth microdilution method; type: functional; how it was run: as §1
[10] = Critical micelle concentration of the compound in full-strength brain heart infusion broth by dye-covered glass-bead release; conditions: pH 7.4
Staphylococcus aureus [11] = assay: Antibacterial activity against Staphylococcus aureus by broth microdilution method; type: functional
Staphylococcus aureus [12] = assay: Antibacterial activity against methicillin-resistant Staphylococcus aureus by broth microdilution method; type: functional

| SMILES | MIC (Staphylococcus aureus [1]) | EC10 [2] | MIC (Staphylococcus aureus [3]) | MIC (Staphylococcus aureus [4]) | MIC (Staphylococcus aureus [5]) | MIC (Staphylococcus aureus [6]) | MIC (Staphylococcus aureus [7]) | MIC (Staphylococcus aureus [8]) | MIC (Staphylococcus aureus [9]) | CMC [10] | MIC (Staphylococcus aureus [11]) | MIC (Staphylococcus aureus [12]) |
| --- | --- | --- | --- | --- | --- | --- | --- | --- | --- | --- | --- | --- |
| CCCCCCCCCCCCCCCCCCCCCCCNC(=O)NC(CCC(=O)O)(CCC(=O)O)CCC(=O)O | 43 µg/mL (≈ 70.2 µM) | 31 µg/mL | 7 µg/mL (≈ 11.4 µM) | 6.8 µg/mL (≈ 11.1 µM) | 14 µg/mL (≈ 22.8 µM) | 54 µg/mL (≈ 88.1 µM) | 14 µg/mL (≈ 22.8 µM) | 11 µg/mL (≈ 17.9 µM) | 11 µg/mL (≈ 17.9 µM) |  |  |  |
| CCCCCCCCCCCCCCCCCCCCCOC(=O)NC(C)(CCC(=O)O)CCC(=O)O | 2.2 µg/mL (≈ 4.17 µM) | 16 µg/mL | 3.4 µg/mL (≈ 6.44 µM) | 2.2 µg/mL (≈ 4.17 µM) |  | 3.4 µg/mL (≈ 6.44 µM) | 3.4 µg/mL (≈ 6.44 µM) | 4.5 µg/mL (≈ 8.53 µM) | 4.5 µg/mL (≈ 8.53 µM) | 9 µg/mL |  |  |
| CCCCCCCCCCCCCCCCCCCCCCCOC(=O)NC(CCC(=O)O)(CCC(=O)O)CCC(=O)O | 14 µg/mL (≈ 22.8 µM) | 63 µg/mL | 3.6 µg/mL (≈ 5.86 µM) | 4.5 µg/mL (≈ 7.33 µM) | 11 µg/mL (≈ 17.9 µM) | 23 µg/mL (≈ 37.5 µM) | 7 µg/mL (≈ 11.4 µM) | 3.6 µg/mL (≈ 5.86 µM) | 5.3 µg/mL (≈ 8.63 µM) | 18 µg/mL |  |  |
| CN[C@H](CC(C)C)C(=O)N[C@H]1C(=O)N[C@@H](CC(N)=O)C(=O)N[C@H]2C(=O)N[C@H]3C(=O)N[C@H](C(=O)N[C@H](C(=O)O)c4cc(O)cc(O)c4-c4cc3ccc4O)[C@H](O)c3ccc(c(Cl)c3)Oc3cc2cc(c3O[C@@H]2O[C@H](CO)[C@@H](O)[C@H](O)[C@H]2O[C@H]2C[C@](C)(N)[C@H](O)[C@H](C)O2)Oc2ccc(cc2Cl)[C@H]1O [VANCOMYCIN] | 0.75 µg/mL (≈ 0.518 µM) |  | 0.38 µg/mL (≈ 0.262 µM) | 0.25 µg/mL (≈ 0.173 µM) | 0.25 µg/mL (≈ 0.173 µM) | 0.25 µg/mL (≈ 0.173 µM) |  | 0.38 µg/mL (≈ 0.262 µM) |  |  |  |  |
| CCCCCCCCCCCCCCCCCCCCC(=O)NC(C)(CCC(=O)O)CCC(=O)O | 3.6 µg/mL (≈ 7.23 µM) | 7.8 µg/mL | 3.6 µg/mL (≈ 7.23 µM) | 2.2 µg/mL (≈ 4.42 µM) | 5.3 µg/mL (≈ 10.6 µM) | 2.2 µg/mL (≈ 4.42 µM) | 3.6 µg/mL (≈ 7.23 µM) | 3.6 µg/mL (≈ 7.23 µM) | 3.6 µg/mL (≈ 7.23 µM) | 9 µg/mL |  |  |
| CCCCCCCCCCCCCCCCCCCOC(=O)NC(C)(CCC(=O)O)CCC(=O)O | 2.2 µg/mL (≈ 4.4 µM) | 16 µg/mL | 2.2 µg/mL (≈ 4.4 µM) | 2.2 µg/mL (≈ 4.4 µM) |  | 2.2 µg/mL (≈ 4.4 µM) | 1.7 µg/mL (≈ 3.4 µM) | 2.2 µg/mL (≈ 4.4 µM) | 2.2 µg/mL (≈ 4.4 µM) | 9 µg/mL |  |  |
| CCCCCCCCCCCCCCCC(=O)O [PALMITIC ACID] |  |  |  |  |  |  |  |  |  |  | > 250 µg/mL | 250 µg/mL (≈ 975 µM) |
| CCCCCCCCCC(=O)O [DECANOIC ACID] |  |  |  |  |  |  |  |  |  |  | 250 µg/mL (≈ 1450 µM) | > 250 µg/mL |
| CCCCCCCCCCCCCCCCCCCCCOC(=O)NC(CCC(=O)O)(CCC(=O)O)CCC(=O)O | 14 µg/mL (≈ 23.9 µM) | 31 µg/mL | 7 µg/mL (≈ 11.9 µM) | 4.5 µg/mL (≈ 7.68 µM) | 7 µg/mL (≈ 11.9 µM) | 27 µg/mL (≈ 46.1 µM) | 7 µg/mL (≈ 11.9 µM) | 7 µg/mL (≈ 11.9 µM) | 5.3 µg/mL (≈ 9.05 µM) | 18 µg/mL |  |  |
| CCCCCCCCCCCC(=O)O [DODECANOATE] |  |  |  |  |  |  |  |  |  |  | 250 µg/mL (≈ 1250 µM) | > 250 µg/mL |
| CCCCCCCCCCCCCCCCCCCCCNC(=O)NC(CCC(=O)O)(CCC(=O)O)CCC(=O)O | 28 µg/mL (≈ 47.9 µM) | 31 µg/mL | 11 µg/mL (≈ 18.8 µM) | 4.5 µg/mL (≈ 7.69 µM) | 14 µg/mL (≈ 23.9 µM) | 54 µg/mL (≈ 92.3 µM) | 7 µg/mL (≈ 12 µM) | 11 µg/mL (≈ 18.8 µM) | 7 µg/mL (≈ 12 µM) | 9 µg/mL |  |  |
| CCCCCCCCCCCCCCCCCCCCCCC(=O)NC(CCC(=O)O)(CCC(=O)O)CCC(=O)O | 14 µg/mL (≈ 24 µM) | 31 µg/mL | 7 µg/mL (≈ 12 µM) | 4.5 µg/mL (≈ 7.71 µM) | 14 µg/mL (≈ 24 µM) | 54 µg/mL (≈ 92.5 µM) | 14 µg/mL (≈ 24 µM) | 7 µg/mL (≈ 12 µM) | 7 µg/mL (≈ 12 µM) | 18 µg/mL |  |  |
| CCCCCCCCCCCCCCCCCCCCC(=O)NC(CCC(=O)O)(CCC(=O)O)CCC(=O)O | 57 µg/mL (≈ 103 µM) | 31 µg/mL | 28 µg/mL (≈ 50.4 µM) | 45 µg/mL (≈ 81 µM) | 57 µg/mL (≈ 103 µM) | 54 µg/mL (≈ 97.2 µM) | 28 µg/mL (≈ 50.4 µM) | 23 µg/mL (≈ 41.4 µM) | 28 µg/mL (≈ 50.4 µM) | 18 µg/mL |  |  |
| CCCCCCCCCCCCCCCCCC(=O)O [STEARIC ACID] |  |  |  |  |  |  |  |  |  |  | > 250 µg/mL |  |
| CCCCCCCCCCCCCCCCCCCCCCC(=O)NC(C)(CCC(=O)O)CCC(=O)O | 3.6 µg/mL (≈ 6.85 µM) | 7.8 µg/mL | 3.6 µg/mL (≈ 6.85 µM) | 1.7 µg/mL (≈ 3.23 µM) | 3.6 µg/mL (≈ 6.85 µM) | 2.2 µg/mL (≈ 4.18 µM) | 3.6 µg/mL (≈ 6.85 µM) | 3.6 µg/mL (≈ 6.85 µM) | 3.6 µg/mL (≈ 6.85 µM) | 9 µg/mL |  |  |
| CCCCCCCCCCCCCC(=O)O [MYRISTIC ACID] |  |  |  |  |  |  |  |  |  |  | 250 µg/mL (≈ 1090 µM) | 250 µg/mL (≈ 1090 µM) |
